# In ChEMBL document CHEMBL3243962, “Antileukemic activity of derivatives of 1,2-dimethyl-3,4-bis(hydroxymethyl)-5-phenylpyrrole bis(N-methylcarbamate)” (J Med Chem, 1979):
# Active and inactive are the calls of the source.
# How the values were obtained:
# [1] = tested on: Mus musculus; experiment: Toxicity in mouse P388 cells allografted CD2F1 mouse assessed as mouse survival at 12.5 mg/kg, ip of total 9 doses starting 24 hrs post tumor inoculation measured on day 5 of inoculation relative to control; assay type: organism-based; parameters: dose 12.5 mg/kg, route intraperitoneal; conditions: in vivo
# In short: (§1)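 Male CD2F1 mice bearing ip P388 leukemia (6×10^6 cells) were dosed ip with nine daily doses in distilled water–Tween 80 suspension, starting 24 h after inoculation. Survivors per group of 6 were counted on day 5, i.e. 4 days after the first dose. Body-weight change of treated minus control mice was also recorded.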
# [2] = tested on: P388; experiment: Antitumor activity against mouse P388 cells allografted in CD2F1 mouse assessed as increase in mouse survival at 25 mg/kg, ip of total 9 doses starting 24 hrs post tumor inoculation measured on day 5 of inoculation relative to control; assay type: functional; conditions: route intraperitoneal
# In short: (§2)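 Male CD2F1 mice inoculated ip with 6×10^6 P388 leukemia cells. Dosing was ip as a suspension in distilled water–Tween 80, nine daily doses starting 24 h after inoculation. Activity was read as median survival time of treated vs control mice (% T/C); % T/C ≥ 120 was considered significant. Groups were 6 mice.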
# [3] = tested on: Mus musculus; experiment: Toxicity in mouse P388 cells allografted CD2F1 mouse assessed as body weight loss at 100 mg/kg, ip of total 9 doses starting 24 hrs post tumor inoculation measured on day 5 of inoculation relative to control; assay type: organism-based; parameters: dose 100 mg/kg, route intraperitoneal; conditions: in vivo
# In short: (§3)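 Male CD2F1 mice inoculated ip with 6×10^6 P388 leukemia cells. Compounds given ip as distilled water–Tween 80 suspension, nine daily doses starting 24 h after inoculation; six mice per dose group. Treated-minus-control body-weight change (T − C) and toxicity-day survivors recorded on day 5 (4 days after first dose).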
# [4] = tested on: P388; experiment: Antitumor activity against mouse P388 cells allografted in CD2F1 mouse assessed as increase in mouse survival at 12.5 mg/kg, ip of total 9 doses starting 24 hrs post tumor inoculation measured on day 5 of inoculation relative to control; assay type: functional; conditions: route intraperitoneal; in short: as §2
# [5] = tested on: Mus musculus; experiment: Toxicity in mouse P388 cells allografted CD2F1 mouse assessed as mouse survival at 6.25 mg/kg, ip of total 9 doses starting 24 hrs post tumor inoculation measured on day 5 of inoculation relative to control; assay type: organism-based; parameters: dose 6.25 mg/kg, route intraperitoneal; conditions: in vivo; in short: as §1
# [6] = tested on: Staphylococcus epidermidis; experiment: Antimicrobial activity against Staphylococcus epidermidis ATCC 12228 at 1 mg after 24 hrs by disk sensitivity assay; assay type: functional, organism-based
# In short: (§4)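 Bacteria grown 24 h in trypticase soy broth; 1 mL used to seed a lawn on trypticase soy agar. Sterile 6 mm paper disks carrying 1 mg test compound placed on agar, incubated 24 h at 37 °C, then zone of inhibition around each disk measured.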
# [7] = tested on: Mus musculus; experiment: Toxicity in mouse P388 cells allografted CD2F1 mouse assessed as mouse survival at 50 mg/kg, ip of total 9 doses starting 24 hrs post tumor inoculation measured on day 5 of inoculation relative to control; assay type: organism-based; parameters: dose 50 mg/kg, route intraperitoneal; conditions: in vivo; in short: as §1
# [8] = tested on: P388; experiment: Antitumor activity against mouse P388 cells allografted in CD2F1 mouse assessed as increase in mouse survival at 50 mg/kg, ip of total 9 doses starting 24 hrs post tumor inoculation measured on day 5 of inoculation relative to control; assay type: functional; conditions: route intraperitoneal; in short: as §2
# [9] = tested on: P388; experiment: Antitumor activity against mouse P388 cells allografted in CD2F1 mouse assessed as increase in mouse survival at 6.25 mg/kg, ip of total 9 doses starting 24 hrs post tumor inoculation measured on day 5 of inoculation relative to control; assay type: functional; conditions: route intraperitoneal; in short: as §2
# [10] = tested on: Mus musculus; experiment: Toxicity in mouse P388 cells allografted CD2F1 mouse assessed as body weight loss at 6.25 mg/kg, ip of total 9 doses starting 24 hrs post tumor inoculation measured on day 5 of inoculation relative to control; assay type: organism-based; parameters: dose 6.25 mg/kg, route intraperitoneal; conditions: in vivo; in short: as §3
# [11] = tested on: Mus musculus; experiment: Toxicity in mouse P388 cells allografted CD2F1 mouse assessed as body weight loss at 25 mg/kg, ip of total 9 doses starting 24 hrs post tumor inoculation measured on day 5 of inoculation relative to control; assay type: organism-based; parameters: dose 25 mg/kg, route intraperitoneal; conditions: in vivo; in short: as §3
# [12] = tested on: Mus musculus; experiment: Toxicity in mouse P388 cells allografted CD2F1 mouse assessed as body weight loss at 50 mg/kg, ip of total 9 doses starting 24 hrs post tumor inoculation measured on day 5 of inoculation relative to control; assay type: organism-based; parameters: dose 50 mg/kg, route intraperitoneal; conditions: in vivo; in short: as §3
# [13] = tested on: Mus musculus; experiment: Toxicity in mouse P388 cells allografted CD2F1 mouse assessed as mouse survival at 25 mg/kg, ip of total 9 doses starting 24 hrs post tumor inoculation measured on day 5 of inoculation relative to control; assay type: organism-based; parameters: dose 25 mg/kg, route intraperitoneal; conditions: in vivo; in short: as §1
# [14] = tested on: Mus musculus; experiment: Toxicity in mouse P388 cells allografted CD2F1 mouse assessed as body weight loss at 12.5 mg/kg, ip of total 9 doses starting 24 hrs post tumor inoculation measured on day 5 of inoculation relative to control; assay type: organism-based; parameters: dose 12.5 mg/kg, route intraperitoneal; conditions: in vivo; in short: as §3
# [15] = tested on: P388; experiment: Antitumor activity against mouse P388 cells allografted in CD2F1 mouse assessed as increase in mouse survival at 100 mg/kg, ip of total 9 doses starting 24 hrs post tumor inoculation measured on day 5 of inoculation relative to control; assay type: functional; conditions: route intraperitoneal; in short: as §2
# [16] = tested on: P388; experiment: Antitumor activity against mouse P388 cells allografted in CD2F1 mouse assessed as increase in mouse survival at 20 mg/kg, ip of total 9 doses starting 24 hrs post tumor inoculation measured on day 5 of inoculation relative to control; assay type: functional; conditions: route intraperitoneal; in short: as §2
# [17] = tested on: P388; experiment: Antitumor activity against mouse P388 cells allografted in CD2F1 mouse assessed as increase in mouse survival at 40 mg/kg, ip of total 9 doses starting 24 hrs post tumor inoculation measured on day 5 of inoculation relative to control; assay type: functional; conditions: route intraperitoneal; in short: as §2
# [18] = tested on: P388; experiment: Antitumor activity against mouse P388 cells allografted in CD2F1 mouse assessed as increase in mouse survival at 5 mg/kg, ip of total 9 doses starting 24 hrs post tumor inoculation measured on day 5 of inoculation relative to control; assay type: functional; conditions: route intraperitoneal; in short: as §2
# [19] = tested on: Mus musculus; experiment: Toxicity in mouse P388 cells allografted CD2F1 mouse assessed as body weight loss at 10 mg/kg, ip of total 9 doses starting 24 hrs post tumor inoculation measured on day 5 of inoculation relative to control; assay type: organism-based; parameters: dose 10 mg/kg, route intraperitoneal; conditions: in vivo; in short: as §3
# [20] = tested on: P388; experiment: Antitumor activity against mouse P388 cells allografted in CD2F1 mouse assessed as increase in mouse survival at 10 mg/kg, ip of total 9 doses starting 24 hrs post tumor inoculation measured on day 5 of inoculation relative to control; assay type: functional; conditions: route intraperitoneal; in short: as §2
# [21] = tested on: Mus musculus; experiment: Toxicity in mouse P388 cells allografted CD2F1 mouse assessed as mouse survival at 5 mg/kg, ip of total 9 doses starting 24 hrs post tumor inoculation measured on day 5 of inoculation relative to control; assay type: organism-based; parameters: dose 5 mg/kg, route intraperitoneal; conditions: in vivo; in short: as §1
# [22] = tested on: Mus musculus; experiment: Toxicity in mouse P388 cells allografted CD2F1 mouse assessed as body weight loss at 20 mg/kg, ip of total 9 doses starting 24 hrs post tumor inoculation measured on day 5 of inoculation relative to control; assay type: organism-based; parameters: dose 20 mg/kg, route intraperitoneal; conditions: in vivo; in short: as §3
# [23] = tested on: Mus musculus; experiment: Toxicity in mouse P388 cells allografted CD2F1 mouse assessed as body weight loss at 5 mg/kg, ip of total 9 doses starting 24 hrs post tumor inoculation measured on day 5 of inoculation relative to control; assay type: organism-based; parameters: dose 5 mg/kg, route intraperitoneal; conditions: in vivo; in short: as §3
# [24] = tested on: Mus musculus; experiment: Toxicity in mouse P388 cells allografted CD2F1 mouse assessed as body weight loss at 40 mg/kg, ip of total 9 doses starting 24 hrs post tumor inoculation measured on day 5 of inoculation relative to control; assay type: organism-based; parameters: dose 40 mg/kg, route intraperitoneal; conditions: in vivo; in short: as §3
# [25] = tested on: Mus musculus; experiment: Toxicity in mouse P388 cells allografted CD2F1 mouse assessed as mouse survival at 20 mg/kg, ip of total 9 doses starting 24 hrs post tumor inoculation measured on day 5 of inoculation relative to control; assay type: organism-based; parameters: dose 20 mg/kg, route intraperitoneal; conditions: in vivo; in short: as §1
# [26] = tested on: Mus musculus; experiment: Toxicity in mouse P388 cells allografted CD2F1 mouse assessed as mouse survival at 10 mg/kg, ip of total 9 doses starting 24 hrs post tumor inoculation measured on day 5 of inoculation relative to control; assay type: organism-based; parameters: dose 10 mg/kg, route intraperitoneal; conditions: in vivo; in short: as §1
# [27] = tested on: Staphylococcus aureus; experiment: Antimicrobial activity against Staphylococcus aureus ATCC 25923 at 1 mg after 24 hrs by disk sensitivity assay; assay type: functional, organism-based; in short: as §4
# [28] = tested on: Enterobacter cloacae; experiment: Antimicrobial activity against Enterobacter cloacae ATCC 23355 at 1 mg after 24 hrs by disk sensitivity assay; assay type: functional, organism-based; in short: as §4
# [29] = tested on: Proteus vulgaris; experiment: Antimicrobial activity against Proteus vulgaris ATCC 6380 at 1 mg after 24 hrs by disk sensitivity assay; assay type: functional, organism-based; in short: as §4
# [30] = tested on: Serratia marcescens; experiment: Antimicrobial activity against Serratia marcescens ATCC 8100 at 1 mg after 24 hrs by disk sensitivity assay; assay type: functional, organism-based; in short: as §4
# [31] = tested on: Klebsiella pneumoniae; experiment: Antimicrobial activity against Klebsiella pneumoniae ATCC 23357 at 1 mg after 24 hrs by disk sensitivity assay; assay type: functional, organism-based; in short: as §4
# [32] = tested on: Salmonella typhimurium; experiment: Antimicrobial activity against Salmonella typhimurium ATCC 14028 at 1 mg after 24 hrs by disk sensitivity assay; assay type: functional, organism-based; conditions: Salmonella enterica subsp. enterica serovar Typhimurium; in short: as §4
# [33] = tested on: Escherichia coli; experiment: Antimicrobial activity against Escherichia coli ATCC 25922 at 1 mg after 24 hrs by disk sensitivity assay; assay type: functional, organism-based; in short: as §4
SMILES,Activity [1],T/C [2],Activity [3],T/C [4],Activity [5],Activity [6],Activity [7],T/C [8],T/C [9],Activity [10],Activity [11],Activity [12],Activity [13],Activity [14],T/C [15],Activity [27],also measured
CNC(=O)OCc1c(COC(=O)NC)c(-c2ccc(Cl)c(Cl)c2)n(C)c1C,Non-toxic,148%,5.9 g,145%,Non-toxic,Active,Non-toxic,163%,145%,1.7 g,2.4 g,3.2 g,Non-toxic,1.7 g,–,–,–
CNC(=O)OCc1c(COC(=O)NC)c(-c2ccccc2)n(C)c1C,Non-toxic,145%,6 g,130%,Non-toxic,–,Non-toxic,90%,135%,2.5 g,3.9 g,4.6 g,Non-toxic,3.3 g,<70%,–,–
CNC(=O)OCc1c(COC(=O)NC)c(-c2ccc(Br)cc2)n(C)c1C,–,–,–,–,–,–,–,–,–,–,–,–,–,–,–,–,T/C [16]: 155%; T/C [17]: <75%; T/C [18]: 144%; Activity [19]: 2.8 g; T/C [20]: 146%; Activity [21]: Non-toxic; Activity [22]: 2.8 g; Activity [23]: 1.8 g; Activity [24]: 5 g; Activity [25]: Non-toxic; Activity [26]: Non-toxic
CNC(=O)OCc1c(COC(=O)NC)c(-c2ccc([N+](=O)[O-])cc2)n(C)c1C,Non-toxic,<90%,4.4 g,169%,Non-toxic,inactive,–,< 90%,153%,2.9 g,5.5 g,6.6 g,Non-toxic,4.1 g,–,inactive,Activity [28]: inactive; Activity [29]: inactive; Activity [30]: inactive; Activity [31]: inactive; Activity [32]: inactive; Activity [33]: inactive
CNC(=O)OCc1c(COC(=O)NC)c(-c2ccc(OC)cc2)n(C)c1C,Non-toxic,145%,5.5 g,138%,Non-toxic,Active,Non-toxic,152%,135%,2.4 g,3.4 g,4.4 g,Non-toxic,3.2 g,<70%,Active,–
